Assay: Toxicity liver stage against HepG2, at 10uM
Format: cell-based
Design: test concentration 10 uM, cell line HepG2-A16-CD81EGFP
Details: human, HepG2-A16-CD81EGFP cells; read-out: INHIBITION
Outline: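 Uninfected HepG2-A16-CD81EGFP cells, 3 × 10^3 per well, 1536-well, plated on prespotted compound at 10 μM final, parasite-free screening media added to match infected plates; puromycin 10 μM positive, DMSO 0.5% negative; run in parallel with 48 h PbLuc assay at 37 °C, 5% CO2; viability by CellTiter-Glo luminescence, normalized to controls.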

Going from `CCCC(=O)N(C)c1cc(C#N)c2ccccc2n1` to `CC(=O)c1cccc(OCCCC(=O)N(C)Cc2cscn2)c1`, the cytotoxicity at 10 µM rises from -7.55% to 0.175%.

Compared with `CCOc1cccc(C(=O)N2CCN(c3nccc(OC)n3)CC2)c1`, `CCn1c(N)nc2cc(C(=O)N3CCN(c4ccncc4)CC3)cnc21` is lower in cytotoxicity at 10 µM: 5.41% for the first, -8.3% for the second.

First: CC(NC(=O)CCC1CCCCC1)c1nnc2n1CCC2 (stereo not drawn)
Second: O=C(NCc1cnc2n1CCN(CC1CC1)C2)C1CC1
The cytotoxicity at 10 µM of the first is lower: -27.1% for the first, 5.06% for the second.

Compared with `Oc1cc(CN2CCC(O)(Cn3ccnc3)CC2)nc2ccc(F)cc12`, `CCOC(=O)C1(Cc2ccc(Cl)cc2)CCN(Cc2ncc[nH]2)CC1` is higher in cytotoxicity at 10 µM: -44.5% for the first, -2.36% for the second.

First: CCc1nncn1CCNC(=O)Nc1ccc(OC)c(C)c1
Second: Cn1ccnc1-c1cccc(NC(=O)NCC(=O)NC(C)(C)C)c1
The cytotoxicity at 10 µM of the first is higher: 9.89% for the first, -3.84% for the second.

Going from `CCc1nn2c(=N)c(C#N)n[nH]c2c1-c1ccc(OC)cc1` to `COc1ccc(CCNC(=O)CN2CCCC2c2noc(C)n2)cc1` (stereo not drawn), the cytotoxicity at 10 µM rises from -3.73% to 0.772%.

Compared with `CC1CN(Cc2ccc(C#N)cc2F)CCN1Cc1nccn1C` (stereo not drawn), `CCc1nc(CN(C)C2CCN(Cc3ccc(C#N)cc3F)C2)no1` (stereo not drawn) is lower in cytotoxicity at 10 µM: -4.66% for the first, -7.12% for the second.

Compared with `Cc1nc(C)c(C(=O)N2CCc3nnc(C4CCCN4C)n3CC2)s1` (stereo not drawn), `Cc1nn(CCC(=O)N2CCN(Cc3cnn(C)c3C)CC2)c(C)c1Br` is higher in cytotoxicity at 10 µM: -4.34% for the first, 4.07% for the second.

Compared with `Cc1nc[nH]c1CN1C[C@@H]2OCCN(c3ncccn3)[C@@H]2C1`, `CN(C)c1ncccc1NC(=O)C1CN(Cc2ccccc2)CCO1` (stereo not drawn) is higher in cytotoxicity at 10 µM: -70.4% for the first, 0.499% for the second.

Going from `CCS(=O)(=O)NC(CCSC)C(=O)Nc1cccc(C)c1C` (stereo not drawn) to `CCc1noc(C(C)N(C)CC(=O)Nc2c(C)cccc2C)n1` (stereo not drawn), the cytotoxicity at 10 µM rises from -2.51% to 2.14%.

Compared with `CNc1cc(C(=O)N(C)Cc2cc(-c3cccs3)n[nH]2)ccn1`, `CCOCCn1c(=O)[nH]c2cc(C(=O)N(C)Cc3cnn(C)c3)ccc21` is higher in cytotoxicity at 10 µM: -9.22% for the first, 2.81% for the second.

Going from `Cc1nnc(NCC2(c3ccccc3)CCOCC2)c(C#N)c1C` to `Clc1ccc(C2(CNC3=NCCN3)CC2)cc1`, the cytotoxicity at 10 µM rises from 7.35% to 7.38%.

Going from `O=C(c1ccco1)N1CCc2ncnc(Oc3cccnc3)c2CC1` to `CCS(=O)(=O)N1CCCn2cnc(COc3cccnc3)c2C1`, the cytotoxicity at 10 µM rises from -2.86% to -0.00278%.

Compared with `CN(C)CCN(C)S(=O)(=O)Cc1ccc(Br)cc1`, `CN(C)S(=O)(=O)c1cccc(CNc2cc(CO)ccc2Cl)c1` is higher in cytotoxicity at 10 µM: 0.936% for the first, 5.36% for the second.

First: Cc1csc2c(C3CCN(CCOc4ccccc4F)CC3)nc(C)n12
Second: CN1CCCC1c1cccc(Cc2ccccc2F)n1 (stereo not drawn)
The cytotoxicity at 10 µM of the first is lower: 5.89% for the first, 7.31% for the second.

Going from `Cc1c(C(=O)NCCC(C)C)nnn1-c1cccc2c1CCN(C)C2` to `COC(=O)N1CCc2ccccc2C1C(=O)NCc1nc(C)no1` (stereo not drawn), the cytotoxicity at 10 µM rises from 1.31% to 3.88%.

First: O=C(Cc1cccs1)N1CCn2cc(Cn3cccn3)nc2C1
Second: COc1ccc(CC(=O)N2CCCCC2Cn2cccn2)cc1 (stereo not drawn)
The cytotoxicity at 10 µM of the first is lower: -77.9% for the first, -11.3% for the second.

Compared with `O=C1CC(NS(=O)(=O)c2ccc(Cl)cc2)CN1` (stereo not drawn), `O=S(=O)(c1ccc(F)c(F)c1)n1cc(Cl)cn1` is lower in cytotoxicity at 10 µM: 6.66% for the first, 4.66% for the second.

First: O=C1CCC[C@]2(CN(S(=O)(=O)C3CCCCC3)C[C@H]2c2cccnc2)N1
Second: N#Cc1ccc(C2CC(=O)Nc3c2cnn3C2CCCC2)cc1 (stereo not drawn)
The cytotoxicity at 10 µM of the first is lower: -12.4% for the first, 13.2% for the second.

Compared with `Cc1ccc(S(=O)(=O)NC(=O)CCOCc2ccccc2)s1`, `CS(=O)(=O)N[C@@H]1CCN(Cc2cccnc2)[C@H]1Cc1ccccc1` is lower in cytotoxicity at 10 µM: -11.2% for the first, -74.5% for the second.

First: CC(C#N)CNS(=O)(=O)c1ccc(F)c(Br)c1 (stereo not drawn)
Second: CS(=O)(=O)CCc1ncnn1-c1ccc(F)c(Cl)c1
The cytotoxicity at 10 µM of the first is higher: -1.69% for the first, -4.56% for the second.

Going from `COc1ccc(CN2CCn3cc(CNC(=O)C4CCC4)nc3C2)cc1` to `O=C(CSCC1CC1)N1CCCN(Cc2ccc(F)cc2)CC1`, the cytotoxicity at 10 µM falls from 5.42% to 3.54%.

First: Cc1ccc(C)c2c1NC(=O)C2CC(=O)O (stereo not drawn)
Second: CC(=O)N(C)CC(=O)NC1(c2ccc(Cl)c(Cl)c2)CC1
The cytotoxicity at 10 µM of the first is higher: 28.4% for the first, -5.57% for the second.

First: CCC1CN(C(=O)Cc2coc(-c3ccccc3)n2)CCO1 (stereo not drawn)
Second: COc1ccccc1CC1CCCN1C(=O)c1cn[nH]c1C (stereo not drawn)
The cytotoxicity at 10 µM of the first is higher: 3.06% for the first, 0.58% for the second.

Compared with `CN1CCC(N[C@@H]2CO[C@H](CNC(=O)C3CCCC3)[C@H]2O)CC1`, `O=C(NC1(C(=O)NCC2CC2)CCCC1)C1Cc2cc(F)ccc2O1` (stereo not drawn) is higher in cytotoxicity at 10 µM: -4.63% for the first, 8% for the second.

First: CC(C)N1CCCC(C(=O)NCCCc2cnn(C)c2)C1 (stereo not drawn)
Second: CN(Cc1cnn(C)c1)C(=O)NCC1CCS(=O)(=O)C1 (stereo not drawn)
The cytotoxicity at 10 µM of the first is higher: 17.1% for the first, 10.3% for the second.

Compared with `CCc1[nH]c(C2(N)CCCCC2)nc(=O)c1C`, `O=C(CC1OCCc2ccccc21)NCC1(O)CCCCC1` (stereo not drawn) is lower in cytotoxicity at 10 µM: 7.61% for the first, 1.07% for the second.

Compared with `Cc1nn(C)c(N2CCOCC2)c1CNC(C)c1cccs1` (stereo not drawn), `Cc1ccc(F)cc1NC(=O)NCC(C)N1CCOCC1` (stereo not drawn) is higher in cytotoxicity at 10 µM: -1.47% for the first, 2.6% for the second.

First: CCOCc1ncn2c1CN(C(=O)c1ccoc1)CC2
Second: CCn1cc(C(=O)N2CCOCC2)cn1
The cytotoxicity at 10 µM of the first is lower: -72.6% for the first, 0.805% for the second.

Compared with `Cc1cc(C(=O)NCC(F)(F)F)c2c(C3CCNCC3)noc2n1`, `Cc1nc(NCc2scnc2-c2ccccc2)cc(C2CCNCC2)n1` is lower in cytotoxicity at 10 µM: 10.4% for the first, 1.69% for the second.

Compared with `CN(C)C(=O)c1n[nH]c2c1CN(Cc1ccccn1)CC2`, `Cc1cccnc1CC(C)Nc1nc(N)nc2c1CCNC2` (stereo not drawn) is lower in cytotoxicity at 10 µM: 3.17% for the first, 2.09% for the second.

Going from `O=C(Cn1cc(Cl)cn1)N1CCNC1=O` to `Cn1ccnc1CN1C[C@H]2CN(S(C)(=O)=O)CCN2C1=O`, the cytotoxicity at 10 µM rises from -13.2% to -6.04%.

Going from `CS(=O)(=O)N1C[C@@H]2COC[C@]2(C(=O)NCCc2cccs2)C1` to `c1cc(COC[C@]23COC[C@H]2CN(Cc2ccncc2)C3)ccn1`, the cytotoxicity at 10 µM rises from -110% to -63.5%.

First: CC1CN(C(=O)Nc2cc(C(F)(F)F)c[nH]c2=O)CC(C)(C)O1 (stereo not drawn)
Second: O=C(NCCOc1ccc2c(c1)OCO2)N1CCCC(CO)C1 (stereo not drawn)
The cytotoxicity at 10 µM of the first is higher: 8.96% for the first, -22.3% for the second.

Going from `COc1ccc(CCNC(=O)NCC(O)c2cccc(F)c2)cc1` (stereo not drawn) to `Cc1cc(C)nc(NCCC(=O)Nc2ccc(Cn3cncn3)cc2)n1`, the cytotoxicity at 10 µM rises from -6.33% to -2.82%.

Compared with `Cc1ccc(-c2ccnc(N(C)CC3CCCO3)n2)c(C)n1` (stereo not drawn), `CCc1ccc2nc(C)cc(C(=O)NCc3csc(N(C)C)n3)c2c1` is higher in cytotoxicity at 10 µM: -2.59% for the first, 2.64% for the second.

First: NC(=O)N1CCC(C(=O)NCc2nncn2-c2ccccc2)CC1
Second: COCCS(=O)(=O)N1CCN(c2cccc(O)c2)CC1
The cytotoxicity at 10 µM of the first is lower: -18.7% for the first, 5.33% for the second.

Going from `Cc1cnc(-n2cnnc2)c(-c2cccc3c2CCNC3)c1` to `CNC(=O)c1cc(-n2ccnc2-c2cnc(N(C)C)nc2)ccc1OC`, the cytotoxicity at 10 µM falls from 17.7% to -6.91%.

First: CN(CC(N)=O)S(=O)(=O)c1ccc(F)cc1F
Second: O=C(c1ccc(O)c(Cl)c1)N(Cc1ccncc1)C1CC1
The cytotoxicity at 10 µM of the first is higher: 4.26% for the first, -8.99% for the second.

Going from `CCSc1ncc(CN2CC[C@@](O)(COC)C(C)(C)C2)cn1` to `Cc1nc2ccc(C(=O)N3CCN(CCO)[C@@H]4CS(=O)(=O)C[C@@H]43)cc2o1`, the cytotoxicity at 10 µM rises from -4.05% to -1.32%.

Compared with `O=C(C1CCC1)N1CCN(C(=O)c2cnccn2)[C@H]2CS(=O)(=O)C[C@H]21`, `Cn1cc(-c2nnc3sc(C4CCC4)nn23)cn1` is lower in cytotoxicity at 10 µM: -10.8% for the first, -13% for the second.

`COc1cc(CNCc2ccco2)ccc1OCCO` gave a cytotoxicity at 10 µM of 3.35%.
